# Screens: PubChem, several laboratories
# Rpn11 block: inhibitors of human proteasome Rpn11; O00487; human 26S proteasome, Ub4-pepOG fluorescence polarization; 20S core pre-blocked with epoxomicin; inhibition, % at 20 µM; 360,000 compounds, 0.59% hits;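 active = inhibition at 20 µM, scaled to each plate's controls, above about 33%, limit read from the data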
# PP1 counter: counter-screen for PP5 inhibitors: inhibitors of human PP1-alpha; P62136; purified PP1alpha, OMFP fluorescence; inhibition, % at 6.7 µM; 320,000 compounds, 0.9% hits; AID 2235;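 active = inhibition above the mean inhibition of all tested compounds plus 3 SD, computed separately for each screening campaign, cut at about 15% in these data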
# Target sequence (P62136 whole entry, looked up): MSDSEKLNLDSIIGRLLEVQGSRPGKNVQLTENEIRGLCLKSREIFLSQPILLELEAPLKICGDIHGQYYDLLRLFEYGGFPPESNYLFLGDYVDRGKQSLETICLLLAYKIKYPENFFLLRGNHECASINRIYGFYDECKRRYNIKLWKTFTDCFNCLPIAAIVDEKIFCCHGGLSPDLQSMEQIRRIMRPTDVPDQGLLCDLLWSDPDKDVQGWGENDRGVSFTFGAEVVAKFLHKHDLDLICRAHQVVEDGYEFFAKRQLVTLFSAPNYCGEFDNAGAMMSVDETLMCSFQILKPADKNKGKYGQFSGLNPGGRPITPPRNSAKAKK
# HNF4A DNA FP: change in binding of human HNF4 alpha to DNA; P41235; HNF4a-FITC DNA binding, fluorescence polarization, 1 h; activity change, % at 10 µM; 360,000 compounds, 0.3% hits; AID 1224865; in the data active = activity change above about 30%, passing the limit was not always enough
# TPT1 inh: C. albicans TPT1 enzyme inhibition. 300,000 compounds, 0.81% hits. inhibition, % at 5 µM. recombinant caTPT1, FP RNA substrate dephosphorylation;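 active = inhibition above the mean of all tested compounds plus 3 SD, set per screening campaign, cut at about 24% in these data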;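 also: plate controls were DMSO alone for no effect and ferristatin control at 100 nM for full effect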
# CSN deneddyl inh: blocks human CSN-mediated cullin deneddylation; inhibition, % at 12.5 µM; 360,000 compounds, 0.38% hits; Purified CSN, SCF-Nedd8-OG deneddylation, fluorescence polarization; AID 651999;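 active = pattern-corrected inhibition above about 35%, with an unprinted fluorescence ratio check between 0.5 and 1.5, limit read from the data, passing the limit was not always enough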;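 also: 0% = enzyme with substrate and 100% = substrate without enzyme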
#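 Material: human Csn5 produced in HEK293T cells; Input: enzyme 0.24 nM; Reagent: SCFSkp2-Nedd8OG substrate at 10 nM final; Dosing: 12.5 µM compound; Incubation: 90 min reaction at room temperature; Detection: fluorescence polarization of the substrate; Evaluation: % inhibition of substrate cleavage by Csn5; Control set: substrate-only high control, full reaction low control.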
# NadD inh: NadD (S. aureus) enzyme inhibition; purified NadD enzyme, colorimetric absorbance read-out; 360,000 compounds, 0.78% hits; AID 602399; inhibition, % at 20 µM; in the data active = inhibition above about 26%
# NadD inh conf: confirmation of Staphylococcus aureus NadD inhibitors; 2,000 compounds, 13% hits; purified S. aureus NadD, colorimetric enzyme assay; inhibition, % at 20 µM; shares compounds with NadD inh; AID 624309; in the data active = inhibition mostly above about 42%, no sharp cut-off; inactive = mostly below about 42%
# An asterisk follows results filed as active; . = no result shown; ! = not active in a repeat. Hits are enriched below; roughly 2.7% of the tested compounds scored in any of these assays.
SMILES,Rpn11 block,PP1 counter,HNF4A DNA FP,TPT1 inh,CSN deneddyl inh,NadD inh,NadD inh conf
Cc1cc(-c2cc(N)n(-c3ccccc3)n2)c(C)n1C1CCCC1,23,3,4,8,3,32*,12
Cc1ccc(N(CC(=O)N/N=C/c2ccc(OC3CSC3)cc2)S(=O)(=O)c2ccccc2)cc1,5,0,0,3,0,16,.
Cc1ccsc1/C=C/C1=Cc2c(sc(NC(=O)CSc3n[nH]c(N)n3)c2C#N)C(C)(C)C1,17,17*,-2,23,32,64*,42
COc1ccc(NS(=O)(=O)c2cc(NC(=O)/C=C/c3cc(OC)ccc3OC)ccc2N2CCCCC2)cc1,-2,1,1,-1,-3,39*,13
CC(C)N=C(N)N=C(N)Nc1ccc(Cl)cc1,-8,1,-2,-1,-7,1,.
CCc1cc2c(=O)nc3n(c2s1)Cc1ccccc1/C3=C(/O)c1ccc(F)cc1,-8,-2,-5,3,9,36*,10
N=C1S/C(=C\c2cccc3ccccc23)C(=O)N1c1ccc(F)cc1,2,17*,1,3,0,33*,5
O=C(COC(=O)c1cc(-c2ccco2)nc2ccccc12)NCc1ccccc1,-14,7,-2,0,6,46*,19
Cc1cccc(C2(c3cccc(C)c3)CC2C(=O)Nc2ccc([N+](=O)[O-])cc2O)c1 (centres undefined),-4,11,-1,1,2,30*,50*
O=C(Nn1c(SCc2cccc([N+](=O)[O-])c2)nc2ccccc2c1=O)c1ccccc1,1,3,2,-6,1,10,.
CCN1C(=O)[C@H]2[C@@H](c3ccc(OC)cc3)N[C@]3(CCCN(Cc4ccc(C(F)(F)F)cc4)C3=O)[C@H]2C1=O,-20,.,-7,.,-1,5,.
O=CN1CCN(C=O)C(O)C1O (centres undefined),-5,.,2,.,0,-2,.
COc1ccc(OC)c(/C=C2\SC(N3CCCCC3)=NC2=O)c1,-9,0,-1,0,1,-2,.
Cc1sc(NC(=O)Cc2ccc3c(c2)OCO3)nc1-c1ccc2c(c1)CCN2C(=O)c1ccc(F)cc1,0,13,1,3,-1,35*,28
CC1(C)NC(=O)N(CC(O)COc2ccccc2C(=O)N2CCCCC2)C1=O (centres undefined),-5,-1,1,-1,-2,5,.
Oc1ccc(C[C@H]2CNC(=S)N2CC2CCCN2C[C@H](Cc2ccccc2)N2C[C@H](Cc3ccc(O)cc3)N(CC3CCCCCC3)C2=S)cc1 (some centres undefined),-3,.,2,.,-5,48*,21
CCC(C)(C)C1CCc2c(sc(N)c2C(N)=O)C1 (centres undefined),20,4,3,14,-1,10,.
O=C(CSc1n[nH]c(-c2ccncc2)n1)Nc1ccccc1C(F)(F)F,4,-6,-3,-3,-2,3,.
COc1cc(NS(=O)(=O)c2ccc(NS(=O)(=O)c3ccccc3)cc2)nc(OC)n1,4,-1,3,2,-4,1,.
COc1ccc(-c2csc3ncnc(N4CCN(S(=O)(=O)c5cccc(Br)c5)CC4)c23)cc1,18,-1,9,3,2,31*,18
Cc1cccc2sc(NNC(=O)c3ccc(S(=O)(=O)N4CCc5ccccc5C4)cc3)nc12,22,16*,3,0,-4,38*,51*
COc1ccc(S(=O)(=O)NC(=O)C2(C)CCN2C(=O)C2(c3ccccc3)CC2)cc1 (centres undefined),7,.,0,.,4,0,.
COc1ccc([N+](=O)[O-])cc1NC(=O)CC1SC(=Nc2cccc(C)c2C)N(/N=C/c2cccc(OC)c2OC)C1=O (centres undefined),11,4,0,-3,1,35*!,20
CCCCNC(=O)c1ccc2nc(CC)c(N(C)Cc3ccc(OC)cc3)n2c1,-1,.,-4,.,2,-5,.
COc1ccccc1/C=N/NC(=O)c1ccc(CN2C(=O)c3cccc4cccc2c34)cc1,11,16*,3,1,-5,35*,12
CC(C)C[C@H]1CNC(=S)N1CC1CCCN1C[C@H](Cc1ccccc1)N1C[C@H](Cc2ccc(O)cc2)N(CC2CCCCC2)C1=S (some centres undefined),2,.,2,.,2,32*,-1
COc1ccc(C(=O)Nn2c(SCc3cccc([N+](=O)[O-])c3)nc3ccccc3c2=O)cc1,4,5,-1,1,-1,28*,40
